Publication PMC13170702 (Nuclear medicine and biology, 2025)

Experiment: organ radiation dose estimates, OLINDA 2.0, ICRP-103
Format: in vivo, human
How it was run: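 Whole-body PET-MR ran as nine scans to 214 min. Organ VOIs were drawn in AMIDE, giving decay-corrected %IA per VOI; remainder = whole body minus measured organs. TIACs came from the EXM exponential model (OLINDA 1.1). Per-participant organ doses were computed in OLINDA 2.0 with 73 kg adult male or 60 kg female models. Effective dose (mSv) = organ absorbed doses × ICRP-103 tissue weighting factors.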

Effective dose (whole body) (F1 (189 MBq)): 4.54 mSv | Estimated absorbed dose, Adrenals (F1 (189 MBq)): 5.94 mGy | Estimated absorbed dose, Brain (F1 (189 MBq)): 3.21 mGy | Estimated absorbed dose, Breasts (F1 (189 MBq)): 1.71 mGy | Estimated absorbed dose, Colon, left (F1 (189 MBq)): 2.85 mGy | Estimated absorbed dose, Colon, right (F1 (189 MBq)): 2.77 mGy | Estimated absorbed dose, Esophagus (F1 (189 MBq)): 2.98 mGy | Estimated absorbed dose, Eyes (F1 (189 MBq)): 1.59 mGy | Estimated absorbed dose, Gallbladder wall (F1 (189 MBq)): 5.09 mGy | Estimated absorbed dose, Heart wall (F1 (189 MBq)): 4.40 mGy | Estimated absorbed dose, Kidneys (F1 (189 MBq)): 32.6 mGy | Estimated absorbed dose, Liver (F1 (189 MBq)): 8.25 mGy | Estimated absorbed dose, Lungs (F1 (189 MBq)): 10.2 mGy | Estimated absorbed dose, Osteogenic cells (F1 (189 MBq)): 1.77 mGy | Estimated absorbed dose, Ovaries (F1 (189 MBq)): 2.77 mGy | Estimated absorbed dose, Pancreas (F1 (189 MBq)): 5.49 mGy | Estimated absorbed dose, Rectum (F1 (189 MBq)): 3.34 mGy | Estimated absorbed dose, Red marrow (F1 (189 MBq)): 2.26 mGy | Estimated absorbed dose, Salivary glands (F1 (189 MBq)): 1.69 mGy | Estimated absorbed dose, Small intestine (F1 (189 MBq)): 7.43 mGy | Estimated absorbed dose, Spleen (F1 (189 MBq)): 10.1 mGy | Estimated absorbed dose, Stomach wall (F1 (189 MBq)): 3.08 mGy | Estimated absorbed dose, Thymus (F1 (189 MBq)): 7.59 mGy | Estimated absorbed dose, Thyroid (F1 (189 MBq)): 2.36 mGy | Estimated absorbed dose, Urinary bladder wall (F1 (189 MBq)): 16.2 mGy | Estimated absorbed dose, Uterus (F1 (189 MBq)): 4.55 mGy | Effective dose (whole body) (F2, no voiding (355 MBq)): 9.27 mSv | Estimated absorbed dose, Adrenals (F2, no voiding (355 MBq)): 11.7 mGy | Estimated absorbed dose, Brain (F2, no voiding (355 MBq)): 5.33 mGy | Estimated absorbed dose, Breasts (F2, no voiding (355 MBq)): 2.78 mGy | Estimated absorbed dose, Colon, left (F2, no voiding (355 MBq)): 4.83 mGy | Estimated absorbed dose, Colon, right (F2, no voiding (355 MBq)): 4.76 mGy | Estimated absorbed dose, Esophagus (F2, no voiding (355 MBq)): 5.40 mGy | Estimated absorbed dose, Eyes (F2, no voiding (355 MBq)): 2.43 mGy | Estimated absorbed dose, Gallbladder wall (F2, no voiding (355 MBq)): 9.31 mGy | Estimated absorbed dose, Heart wall (F2, no voiding (355 MBq)): 6.93 mGy | Estimated absorbed dose, Kidneys (F2, no voiding (355 MBq)): 93.4 mGy | Estimated absorbed dose, Liver (F2, no voiding (355 MBq)): 15.5 mGy | Estimated absorbed dose, Lungs (F2, no voiding (355 MBq)): 21.1 mGy | Estimated absorbed dose, Osteogenic cells (F2, no voiding (355 MBq)): 2.97 mGy | Estimated absorbed dose, Ovaries (F2, no voiding (355 MBq)): 5.90 mGy | Estimated absorbed dose, Pancreas (F2, no voiding (355 MBq)): 7.60 mGy | Estimated absorbed dose, Rectum (F2, no voiding (355 MBq)): 7.07 mGy | Estimated absorbed dose, Red marrow (F2, no voiding (355 MBq)): 4.01 mGy | Estimated absorbed dose, Salivary glands (F2, no voiding (355 MBq)): 2.62 mGy | Estimated absorbed dose, Small intestine (F2, no voiding (355 MBq)): 9.87 mGy | Estimated absorbed dose, Spleen (F2, no voiding (355 MBq)): 7.49 mGy | Estimated absorbed dose, Stomach wall (F2, no voiding (355 MBq)): 5.08 mGy | Estimated absorbed dose, Thymus (F2, no voiding (355 MBq)): 8.99 mGy | Estimated absorbed dose, Thyroid (F2, no voiding (355 MBq)): 17.5 mGy | Estimated absorbed dose, Urinary bladder wall (F2, no voiding (355 MBq)): 28.7 mGy | Estimated absorbed dose, Uterus (F2, no voiding (355 MBq)): 47.6 mGy | Effective dose (whole body) (F3 (117 MBq)): 2.27 mSv | Estimated absorbed dose, Adrenals (F3 (117 MBq)): 3.65 mGy | Estimated absorbed dose, Brain (F3 (117 MBq)): 1.52 mGy | Estimated absorbed dose, Breasts (F3 (117 MBq)): 1.09 mGy | Estimated absorbed dose, Colon, left (F3 (117 MBq)): 1.77 mGy | Estimated absorbed dose, Colon, right (F3 (117 MBq)): 1.81 mGy | Estimated absorbed dose, Esophagus (F3 (117 MBq)): 1.78 mGy | Estimated absorbed dose, Eyes (F3 (117 MBq)): 1.01 mGy | Estimated absorbed dose, Gallbladder wall (F3 (117 MBq)): 3.38 mGy | Estimated absorbed dose, Heart wall (F3 (117 MBq)): 2.27 mGy | Estimated absorbed dose, Kidneys (F3 (117 MBq)): 21.4 mGy | Estimated absorbed dose, Liver (F3 (117 MBq)): 6.07 mGy | Estimated absorbed dose, Lungs (F3 (117 MBq)): 4.63 mGy | Estimated absorbed dose, Osteogenic cells (F3 (117 MBq)): 1.11 mGy | Estimated absorbed dose, Ovaries (F3 (117 MBq)): 1.54 mGy | Estimated absorbed dose, Pancreas (F3 (117 MBq)): 2.79 mGy | Estimated absorbed dose, Rectum (F3 (117 MBq)): 1.46 mGy | Estimated absorbed dose, Red marrow (F3 (117 MBq)): 1.39 mGy | Estimated absorbed dose, Salivary glands (F3 (117 MBq)): 1.09 mGy | Estimated absorbed dose, Small intestine (F3 (117 MBq)): 3.98 mGy | Estimated absorbed dose, Spleen (F3 (117 MBq)): 3.58 mGy | Estimated absorbed dose, Stomach wall (F3 (117 MBq)): 1.87 mGy | Estimated absorbed dose, Thymus (F3 (117 MBq)): 2.50 mGy | Estimated absorbed dose, Thyroid (F3 (117 MBq)): 2.20 mGy | Estimated absorbed dose, Urinary bladder wall (F3 (117 MBq)): 1.54 mGy | Estimated absorbed dose, Uterus (F3 (117 MBq)): 3.86 mGy | Effective dose (whole body) (F4 (167 MBq)): 3.28 mSv | Estimated absorbed dose, Adrenals (F4 (167 MBq)): 4.53 mGy | Estimated absorbed dose, Brain (F4 (167 MBq)): 2.64 mGy | Estimated absorbed dose, Breasts (F4 (167 MBq)): 1.41 mGy | Estimated absorbed dose, Colon, left (F4 (167 MBq)): 2.41 mGy | Estimated absorbed dose, Colon, right (F4 (167 MBq)): 2.41 mGy | Estimated absorbed dose, Esophagus (F4 (167 MBq)): 2.41 mGy | Estimated absorbed dose, Eyes (F4 (167 MBq)): 1.33 mGy | Estimated absorbed dose, Gallbladder wall (F4 (167 MBq)): 3.61 mGy | Estimated absorbed dose, Heart wall (F4 (167 MBq)): 4.15 mGy | Estimated absorbed dose, Kidneys (F4 (167 MBq)): 28.1 mGy | Estimated absorbed dose, Liver (F4 (167 MBq)): 6.74 mGy | Estimated absorbed dose, Lungs (F4 (167 MBq)): 7.74 mGy | Estimated absorbed dose, Osteogenic cells (F4 (167 MBq)): 1.45 mGy | Estimated absorbed dose, Ovaries (F4 (167 MBq)): 2.17 mGy | Estimated absorbed dose, Pancreas (F4 (167 MBq)): 3.86 mGy | Estimated absorbed dose, Rectum (F4 (167 MBq)): 2.14 mGy | Estimated absorbed dose, Red marrow (F4 (167 MBq)): 1.84 mGy | Estimated absorbed dose, Salivary glands (F4 (167 MBq)): 1.41 mGy | Estimated absorbed dose, Small intestine (F4 (167 MBq)): 8.53 mGy | Estimated absorbed dose, Spleen (F4 (167 MBq)): 3.75 mGy | Estimated absorbed dose, Stomach wall (F4 (167 MBq)): 2.46 mGy | Estimated absorbed dose, Thymus (F4 (167 MBq)): 4.47 mGy | Estimated absorbed dose, Thyroid (F4 (167 MBq)): 2.53 mGy | Estimated absorbed dose, Urinary bladder wall (F4 (167 MBq)): 4.45 mGy | Estimated absorbed dose, Uterus (F4 (167 MBq)): 6.39 mGy | Effective dose (whole body) (Female n=4, mean±SD): 0.0223±0.0033 mSv/MBq | Estimated dose, Adrenals (Female n=4, mean±SD): 0.0307±0.0025 mGy/MBq | Estimated dose, Brain (Female n=4, mean±SD): 0.0152±0.0017 mGy/MBq | Estimated dose, Breasts (Female n=4, mean±SD): 0.00866±0.00067 mGy/MBq | Estimated dose, Esophagus (Female n=4, mean±SD): 0.0152±0.0006 mGy/MBq | Estimated dose, Eyes (Female n=4, mean±SD): 0.00797±0.00081 mGy/MBq | Estimated dose, Gallbladder wall (Female n=4, mean±SD): 0.0259±0.0031 mGy/MBq | Estimated dose, Heart wall (Female n=4, mean±SD): 0.0218±0.0027 mGy/MBq | Estimated dose, Kidneys (Female n=4, mean±SD): 0.197±0.045 mGy/MBq | Estimated dose, Left colon (Female n=4, mean±SD): 0.0146±0.0007 mGy/MBq | Estimated dose, Liver (Female n=4, mean±SD): 0.0449±0.0049 mGy/MBq | Estimated dose, Lungs (Female n=4, mean±SD): 0.0499±0.0088 mGy/MBq | Estimated dose, Osteogenic cells (Female n=4, mean±SD): 0.00899±0.00054 mGy/MBq | Estimated dose, Ovaries (Female n=4, mean±SD): 0.0144±0.0017 mGy/MBq | Estimated dose, Pancreas (Female n=4, mean±SD): 0.0244±0.0033 mGy/MBq | Estimated dose, Rectum (Female n=4, mean±SD): 0.0157±0.0037 mGy/MBq | Estimated dose, Red marrow (Female n=4, mean±SD): 0.0116±0.0005 mGy/MBq | Estimated dose, Right colon (Female n=4, mean±SD): 0.0145±0.0009 mGy/MBq | Estimated dose, Salivary Glands (Female n=4, mean±SD): 0.0085±0.0008 mGy/MBq | Estimated dose, Small intestine (Female n=4, mean±SD): 0.0381±0.0098 mGy/MBq | Estimated dose, Spleen (Female n=4, mean±SD): 0.0319±0.0150 mGy/MBq | Estimated dose, Stomach wall (Female n=4, mean±SD): 0.0153±0.0010 mGy/MBq | Estimated dose, Thymus (Female n=4, mean±SD): 0.0284±0.0082 mGy/MBq
SMILES: COC(=O)[C@@H](N)CC(=O)Nc1ccc2c(c1)Cc1cc([18F])ccc1-2 [[^18F]RP-115, methyl N^4-(7-[^18F]fluoro-9H-fluoren-2-yl)asparaginate]
